Bioassay records: PubChem, several laboratories
A selection: hits, their analogues and other compounds. The true share with any hit is near 2.6%.
FGF22 binding: binders of human FGF22 protein, primary screen, FGF22 synaptogenesis inhibitor project, biophysical, thermal shift, single point. recombinant FGF22 thermal shift, SYPRO orange fluorescence; percent of sucrose octasulfate shift, DMSO zero. activity (Tm shift, normalised), % at 9.99 µM. 340,000 tested, 1.5% active;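 active = mean Tm shift, scaled 0 neutral to 100 positive control, at about 1.3% or above, every replicate too, limit read from the data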
Target sequence (Q9HCT0 whole entry, looked up): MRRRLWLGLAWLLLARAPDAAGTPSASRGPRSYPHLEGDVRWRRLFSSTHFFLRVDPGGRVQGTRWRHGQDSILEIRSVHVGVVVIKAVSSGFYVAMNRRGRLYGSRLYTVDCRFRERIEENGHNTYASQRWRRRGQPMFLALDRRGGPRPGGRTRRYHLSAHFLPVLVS
CASP6 VEID inh: human caspase-6 inhibitors, primary screen, biochemical, VEID-R110 fluorescence, single point, set 2. purified caspase-6, Z-VEID-R110 cleavage fluorescence. P55212. inhibition, % at 12.5 µM. 350,000 tested, 0.53% active;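 active = mean inhibition across replicates at least about 35%, with every replicate also reaching that limit, limit read from the data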;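 also: 0% = median of neutral control wells and 100% = no fluorescence left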
UCH37 inh: inhibitors of human UCH37 deubiquitinase, primary screen, biochemical, Ub-AMC cleavage, fluorescence | Ubiquitin carboxyl-terminal hydrolase isozyme L5 (Homo sapiens), Q9Y5K5 | purified proteasome/UCH37 | inhibition, % (test concentration not listed) | 330,000 tested, 0.33% active;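 active = mean inhibition over replicate wells above about 20%, limit read from the data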;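 also: 0% = compound-free wells with enzyme and 100% = wells lacking proteasome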
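Material: human UCH37 enzyme supplied as purified proteasome complex / Amount: 0.15 nM proteasome as dispensed / Buffer or medium: pH 7.4 Tris-HCl (50 mM) with ovalbumin, ATP-MgCl2, DTT / Times: preincubation 30 min, reaction 25 min, room temperature / Technique: AMC fluorescence from Ub-AMC cleavage, excitation 355 nm, emission 460 nm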
NSD2 inh: NSD2 histone methyltransferase inhibitors, primary screen, biochemical, AlphaScreen, single concentration, set 2. NSD2 peptide methylation, 120 min. 310,000 tested, 0.54% active. inhibition, % at 12.5 µM; in the data active = inhibition above about 50%
SIRT5 block: SIRT5 desuccinylase inhibitors, primary screen, biochemical, fluorescence imaging, single point, set 5. NAD-dependent protein deacylase sirtuin-5, mitochondrial (Homo sapiens), Q9NXA8. Purified SirT5, succinyl-peptide AMC, trypsin-coupled fluorescence. inhibition, % at 15 µM. 330,000 tested, 1.1% active; in the data active = inhibition above about 15%
Target sequence (Q9NXA8 whole entry, looked up): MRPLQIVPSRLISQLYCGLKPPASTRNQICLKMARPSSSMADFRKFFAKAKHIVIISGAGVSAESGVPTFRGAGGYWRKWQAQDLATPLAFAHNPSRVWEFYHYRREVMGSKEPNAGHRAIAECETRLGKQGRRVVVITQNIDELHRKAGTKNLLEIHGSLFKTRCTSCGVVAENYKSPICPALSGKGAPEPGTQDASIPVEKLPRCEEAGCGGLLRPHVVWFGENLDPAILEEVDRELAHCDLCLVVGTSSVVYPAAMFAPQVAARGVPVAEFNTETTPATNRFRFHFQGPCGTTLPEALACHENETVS
AlphaScreen art: AlphaScreen signal interference with preloaded methylated product, dose response, artefact control for NSD2 inhibitor project, biochemical, cherry-picked samples | AID 1053174, 2014 | 1,500 tested, 9.4% active | AC35, µM (series often up to 10 µM), for inactives: top-dose activity change, negative = signal loss | shares compounds with NSD2 inh | AlphaScreen artifact counterscreen, preloaded methylated H4 peptide; call rule not given here
Active calls of the source: *.

`Cc1ccc2nc(N3C(=O)C(O)=C(C(=O)c4ccco4)C3c3cccs3)sc2c1` (stereo not given) gave UCH37 inh -5 and NSD2 inh 2.
Screening Cc1ccc(-c2ccc([C@@H]3[C@H](CO)N4CCCCN(Cc5ccccn5)C[C@@H]34)cc2)cc1 returned FGF22 binding 0.
Screening COc1cccc(-c2ccc3c(c2)O[C@@H](CN(C)Cc2ccncc2)[C@@H](C)CN([C@@H](C)CO)S3(=O)=O)c1 returned FGF22 binding 0, CASP6 VEID inh -3 and SIRT5 block 4.
Screening Cc1ccc(C(=O)N/N=C\c2cccc(OC(=O)c3cccc(F)c3)c2)cn1 returned FGF22 binding 0, CASP6 VEID inh 3, NSD2 inh -6 and SIRT5 block 0.
`CCN(CC)CCCNc1cc(C)c(C#N)c2nc3ccccc3n12` gave FGF22 binding 0, CASP6 VEID inh -1, NSD2 inh 122* and AlphaScreen art -5%.
`CCCOc1ccc(C(C)=O)cc1CC(C(N)=O)C(N)=O` gave UCH37 inh -6, NSD2 inh 135* and AlphaScreen art 2%.
For C[C@@H]1CCCCO[C@@H](CN(C)C(=O)Cc2ccccc2)[C@H](C)CN([C@@H](C)CO)C(=O)c2cc(NC(=O)CCC(F)(F)F)ccc2O1 the results were FGF22 binding 0.
`Cc1nc2ccc(S(=O)(=O)N3CCCCC3)cc2s1` gave FGF22 binding 0, CASP6 VEID inh 2, UCH37 inh 1, NSD2 inh 51*, SIRT5 block 2 and AlphaScreen art -1%.
O=C(O)COc1ccc2c(c1)O/C(=C\c1ccco1)C2=O was read as FGF22 binding 0, CASP6 VEID inh 52*, UCH37 inh -14, NSD2 inh 66*, SIRT5 block 11 and AlphaScreen art -2%.
NC(=O)COC(=O)CC12CC3CC(CC(C3)C1)C2 was read as FGF22 binding 0, CASP6 VEID inh 0, UCH37 inh -2, NSD2 inh 0 and SIRT5 block 7.
`COc1ccc(CC(=O)NC2CCCCCC2)c(OC)c1` gave FGF22 binding 0, CASP6 VEID inh -2, UCH37 inh -1, NSD2 inh 77*, SIRT5 block -5 and AlphaScreen art 0%.
`CC(C)CC#Cc1cnc2c(c1)C(=O)N([C@H](C)CO)C[C@@H](C)[C@@H](CN(C)S(C)(=O)=O)O2` gave FGF22 binding 0, CASP6 VEID inh -1 and SIRT5 block 0.
O=C(NC1CCCc2ccccc21)c1ccccc1OC(F)F (stereo not given) was read as FGF22 binding 0, CASP6 VEID inh 1, UCH37 inh 5, NSD2 inh 95*, SIRT5 block -1 and AlphaScreen art -1%.
Screening CCN1C(=O)c2ccccc2S(=O)(=O)c2ccc(C(=O)NC(C)C)cc21 returned FGF22 binding 0, CASP6 VEID inh 3, UCH37 inh 4, NSD2 inh 52*, SIRT5 block 3 and AlphaScreen art -5%.
`Cc1ccc(NC(=O)C[n+]2ccn(C3=C([O-])c4ccccc4C3=O)c2)cc1` gave FGF22 binding 0, CASP6 VEID inh 1, UCH37 inh 7, NSD2 inh 89* and AlphaScreen art -4%.
Screening N#C[C@@H]1[C@H](c2ccc(-c3cccc(F)c3)cc2)[C@H](CO)N1C(=O)c1cccnc1 returned FGF22 binding 0, CASP6 VEID inh 2 and SIRT5 block 2.
CC(C)c1[nH]nc2c1C(C1C=CCCC1)C(C#N)=C(N)O2 (stereo not given) was read as FGF22 binding 0, CASP6 VEID inh 3, UCH37 inh 3, NSD2 inh 2 and SIRT5 block 0.
Screening Oc1ccc(/C=N/N=C(c2ccccc2)c2ccccc2)c(O)c1O returned NSD2 inh 76* and AlphaScreen art 4.2µM*.
Screening O=C1C(Cl)=C(N2CCC(C(=O)O)CC2)C(=O)c2ccccc21 returned UCH37 inh 78*, NSD2 inh 102* and AlphaScreen art 2%.
For Cc1cc(=O)oc2cc(OCC(=O)Nc3ccc(CN4CCOCC4)cc3)c(Cl)cc12 the results were FGF22 binding 0, CASP6 VEID inh -5, UCH37 inh -2, NSD2 inh 0 and SIRT5 block -6.
`O=C(NNC(=O)c1ccc(NC(=O)C2CC2)cc1)c1ccc(F)cc1` gave FGF22 binding 0, CASP6 VEID inh 0, UCH37 inh 1, NSD2 inh 52*, SIRT5 block -2 and AlphaScreen art -5%.
For Cc1cc(=O)n(Cc2ccccc2)c(O)c1C#N the results were FGF22 binding 0, CASP6 VEID inh 12, UCH37 inh -6, NSD2 inh 53*, SIRT5 block 2 and AlphaScreen art -7%.
For N#CCC(=O)NN=Cc1ccccc1Cl the results were UCH37 inh 6.
COc1ccc(NC(=O)CSc2nc3nc(-c4cccs4)cc(C(F)(F)F)c3c(=O)[nH]2)c(OC)c1 was read as UCH37 inh -28 and NSD2 inh 10.
For CCO/C=C/C(=O)N(C)CCC#N the results were UCH37 inh -2, NSD2 inh 125* and AlphaScreen art -7%.
`Cc1c(NS(=O)(=O)c2cc(C(=O)NCc3cccc(Cl)c3)ccc2Cl)c(=O)n(-c2ccccc2)n1C` gave FGF22 binding 0, CASP6 VEID inh 1, UCH37 inh 2, NSD2 inh 2 and SIRT5 block -1.
For C=CC[n+]1c(-c2ccc(Cl)cc2Cl)csc1Nc1c(C)n(C)n(-c2ccccc2)c1=O the results were FGF22 binding 0, CASP6 VEID inh 15, UCH37 inh 4, NSD2 inh 51*, SIRT5 block -3 and AlphaScreen art -14%.
For O=C(Nc1ccccc1F)N[C@@H]1CC[C@H](CCNC(=O)C2CCOCC2)O[C@@H]1CO the results were FGF22 binding 0, CASP6 VEID inh 1 and SIRT5 block -1.
